Laboratory results from ChEMBL document CHEMBL1124770, “Synthesis and pharmacological evaluation of amino, azido, and nitrogen mustard analogues of 10-substituted cannabidiol and 11- or 12-substituted delta 8-tetrahydrocannabinol” (1990).

Assays:
Assay type in all cases: functional
Mus musculus [1] = test: Evaluated for hypothermic activity in mice at a dose of 3 mg/kg.
In short: (§1)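 Mice dosed by tail-vein injection (0.1 mL/10 g) in ethanol/emulphor/saline (1:1:18). Body temperature change (°C) measured by previously reported methods. Vehicle and Δ9-THC positive controls run each day. Mean ± SEM; ANOVA with Dunnett's t test versus control, p < 0.05 two-tailed.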

Mus musculus [2] = test: Evaluated for hypothermic activity in mice at a dose of 6 mg/kg.; in short: as §1
Mus musculus [3] = test: Evaluated for hypothermic activity in mice at a dose of 0 mg/Kg.; in short: as §1
Mus musculus [4] = test: Evaluated for catalepsy activity in mice and percentage immobility was determined at a concentration of 0 mg/Kg.
In short: (§2)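 Mice, single tail-vein injection (0.1 mL/10 g) in ethanol/emulphor/saline (1:1:18). Catalepsy scored by ring test as % immobility, per previously reported methods. Vehicle and Δ9-THC positive-control groups run in each daily experiment. Mean ± SEM; ANOVA with Dunnett's t test versus control, p < 0.05 two-tailed.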

Mus musculus [5] = test: Tail-flick latency was determined at a concentration of 0 mg/Kg.
In short: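 Antinociception in mice by tail-flick latency (s), per previously reported methods, after tail-vein injection (0.1 mL/10 g) in ethanol/emulphor/saline (1:1:18). Vehicle and Δ9-THC controls run daily. Mean ± SEM; ANOVA with Dunnett's t test, p < 0.05 two-tailed.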

Mus musculus [6] = test: Evaluated for reduction in spontaneous locomotor activity in mice at a dose of 3 mg/Kg
In short: (§3)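 Tail-vein injection in mice (0.1 mL/10 g; ethanol/emulphor/saline 1:1:18). Spontaneous locomotor activity counted as counts/10 min, per previously reported methods. Daily vehicle and Δ9-THC positive controls. Mean ± SEM; ANOVA with Dunnett's t test, p < 0.05 two-tailed.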

Mus musculus [7] = test: Evaluated for reduction in spontaneous locomotor activity in mice at a dose of 5 mg/Kg; in short: as §3
Mus musculus [8] = test: Tail-flick latency was determined at a concentration of 3 mg/Kg.
In short: (§4)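 Mice, drug suspended in ethanol/emulphor/saline (1:1:18) and given by tail-vein injection (0.1 mL/10 g). Antinociception measured as tail-flick latency (s). Vehicle and Δ9-THC positive controls run in each daily experiment. Data given as mean ± SEM. ANOVA with Dunnett's t test against control, p < 0.05 (two-tailed).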

Mus musculus [9] = test: Evaluated for catalepsy activity in mice and percentage immobility was determined at a concentration of 3 mg/Kg.; in short: as §2
Mus musculus [10] = test: Tail-flick latency was determined at a concentration of 5 mg/Kg.; in short: as §4
Mus musculus [11] = test: Tail-flick latency was determined at a concentration of 6 mg/kg.; in short: as §4
Mus musculus [12] = test: Evaluated for catalepsy activity in mice and percentage immobility was determined at a concentration of 5 mg/kg.; in short: as §2
Mus musculus [13] = test: Evaluated for reduction in spontaneous locomotor activity in mice, at a dose of 0 mg/Kg; in short: as §3
Mus musculus [14] = test: Evaluated for reduction in spontaneous locomotor activity in mice at a dose of 6 mg/Kg; in short: as §3
Mus musculus [15] = test: Evaluated for hypothermic activity in mice at a dose of 5 mg/Kg.; in short: as §1
Mus musculus [16] = test: Tail-flick latency was determined at a concentration of 30 mg/Kg.; in short: as §4
Mus musculus [17] = test: Tail-flick latency was determined at a concentration of 100 ug/Kg administered intraventricularly
Mus musculus [18] = test: Evaluated for hypothermic activity in mice at a dose of 0 ug/Kg administered intraventricularly
In short: (§5)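 Intraventricular injection in mice, 5 μL volume, in ethanol/emulphor/saline (1:1:18) vehicle. Change in body temperature (°C) recorded by previously reported methods, with vehicle and Δ9-THC controls. Mean ± SEM; ANOVA with Dunnett's t test versus control, p < 0.05 two-tailed.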

Mus musculus [19] = test: Evaluated for hypothermic activity in mice at a dose of 6 mg/Kg.; in short: as §1
Mus musculus [20] = test: Evaluated for hypothermic activity in mice at a dose of 100 ug/Kg administered intraventricularly; in short: as §5
Mus musculus [21] = test: Evaluated for catalepsy activity in mice and percentage immobility was determined at a concentration of 6 mg/Kg.; in short: as §2
Mus musculus [22] = test: Evaluated for hypothermic activity in mice at a dose of 0.3 mg/Kg.; in short: as §1
Mus musculus [23] = test: Tail-flick latency was determined at a concentration of 150 ug/Kg administered intraventricularly
In short: (§6)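 Mice, injected intraventricularly in 5 μL of ethanol/emulphor/saline (1:1:18) vehicle. Doses given as μg amounts. Antinociception read as tail-flick latency (s), alongside vehicle control. Values reported as mean ± SEM. ANOVA with Dunnett's t test versus control, significance at p < 0.05 (two-tailed).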

Mus musculus [24] = test: Evaluated for reduction in spontaneous locomotor activity in mice, at a dose of 0 ug/Kg administered intraventricularly
In short: (§7)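 Mice given intraventricular injection of 5 μL in ethanol/emulphor/saline (1:1:18). Spontaneous locomotor activity recorded as counts/10 min by previously reported methods, alongside vehicle and Δ9-THC controls. Mean ± SEM; ANOVA with Dunnett's t test, p < 0.05 two-tailed.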

Mus musculus [25] = test: Evaluated for hypothermic activity in mice at a dose of 3 mg/Kg.; in short: as §1
Mus musculus [26] = test: Evaluated for hypothermic activity in mice at a dose of 50 ug/Kg administered intraventricularly; in short: as §5
Mus musculus [27] = test: Tail-flick latency was determined at a concentration of 50 ug/Kg administered intraventricularly; in short: as §6
Mus musculus [28] = test: Evaluated for catalepsy activity in mice and percentage immobility was determined at a concentration of 30 mg/Kg.; in short: as §2
Mus musculus [29] = test: Evaluated for reduction in spontaneous locomotor activity in mice, at a dose of 3 mg/Kg; in short: as §3
Mus musculus [30] = test: Evaluated for hypothermic activity in mice at a dose of 150 ug/Kg administered intraventricularly; in short: as §5
Mus musculus [31] = test: Evaluated for reduction in spontaneous locomotor activity in mice at a dose of 0.3 mg/Kg; in short: as §3
Mus musculus [32] = test: Tail-flick latency was determined at a concentration of 6 mg/Kg.; in short: as §4
Mus musculus [33] = test: Evaluated for catalepsy activity in mice and percentage immobility was determined at a concentration of 0.3 mg/Kg.; in short: as §2
Mus musculus [34] = test: Tail-flick latency was determined at a concentration of 0.3 mg/Kg.; in short: as §4
Mus musculus [35] = test: Evaluated for reduction in spontaneous locomotor activity in mice, at a dose of 50 ug/Kg administered intraventricularly; in short: as §7
Mus musculus [36] = test: Evaluated for hypothermic activity in mice at a dose of 30 mg/Kg.; in short: as §1
Mus musculus [37] = test: Tail-flick latency was determined at a concentration of 0 ug/Kg administered intraventricularly
In short: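 Tail-flick latency (s) in mice after intraventricular injection (5 μL) of ethanol/emulphor/saline (1:1:18) vehicle, measured by previously reported methods. Mean ± SEM; ANOVA with Dunnett's t test, p < 0.05 two-tailed.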

Mus musculus [38] = test: Evaluated for reduction in spontaneous locomotor activity in mice, at a dose of 100 ug/Kg administered intraventricularly; in short: as §7
Mus musculus [39] = test: Evaluated for reduction in spontaneous locomotor activity in mice, at a dose of 6 mg/Kg; in short: as §3
Mus musculus [40] = test: Evaluated for reduction in spontaneous locomotor activity in mice, at a dose of 150 ug/Kg administered intraventricularly; in short: as §7
Mus musculus [41] = test: Evaluated for reduction in spontaneous locomotor activity in mice, at a dose of 30 mg/Kg; in short: as §3

For `CCCCCc1cc(O)c2c(c1)OC(C)(CN)[C@@H]1CC=C(C)CC21` (some centres not stated), which Temperature (Mus musculus [1]) is on record?
Its Temperature is -1.1 °C.

And the Temperature (Mus musculus [2])?
The Temperature was less than -3 °C.

And the Temperature (Mus musculus [3])?
The Temperature was -0.8 °C.

And the Immobility (Mus musculus [4])?
Its Immobility is 13%.

What about the Tail flick latency (Mus musculus [5]) of the same molecule?
The Tail flick latency was 0.6 s.

What about the Spont activity (Mus musculus [6]) of the same molecule?
Its Spont activity is less than 43 Counts 10min-1.

What about the Spont activity (Mus musculus [7]) of the same molecule?
The Spont activity was less than 42 Counts 10min-1.

What about the Tail flick latency (Mus musculus [8]) of the same molecule?
Its Tail flick latency is 1.1 s.

And the Immobility (Mus musculus [9])?
The Immobility was 24%.

What about the Tail flick latency (Mus musculus [10]) of the same molecule?
The Tail flick latency was less than 1.9 s.

What about the Tail flick latency (Mus musculus [11]) of the same molecule?
The Tail flick latency was 1.1 s.

And the Immobility (Mus musculus [12])?
The Immobility was 15%.

What about the Spont activity (Mus musculus [13]) of the same molecule?
Its Spont activity is 68 Counts 10min-1.

What about the Spont activity (Mus musculus [14]) of the same molecule?
The Spont activity was less than 25 Counts 10min-1.

And the Temperature (Mus musculus [15])?
The Temperature was -0.7 °C.

For `CCCCCc1cc(O)c2c(c1)OC(C)(C)[C@@H]1CCC(C)=C[C@@H]21` [DRONABINOL], which Tail flick latency (Mus musculus [16]) is on record?
The Tail flick latency was less than 5.1 s.

And the Tail flick latency (Mus musculus [17])?
The Tail flick latency was less than 2.3 s.

And the Temperature (Mus musculus [3])?
The Temperature was -1.1 °C.

What about the Temperature (Mus musculus [18]) of the same molecule?
Its Temperature is -2.2 °C.

And the Temperature (Mus musculus [19])?
Its Temperature is less than -2.9 °C.

What about the Temperature (Mus musculus [20]) of the same molecule?
Its Temperature is -3.6 °C.

And the Immobility (Mus musculus [21])?
The Immobility was less than 42%.

And the Temperature (Mus musculus [22])?
The Temperature was -1 °C.

And the Tail flick latency (Mus musculus [23])?
Its Tail flick latency is less than 4 s.

And the Immobility (Mus musculus [4])?
The Immobility was 8%.

And the Tail flick latency (Mus musculus [5])?
The Tail flick latency was 0.6 s.

What about the Spont activity (Mus musculus [24]) of the same molecule?
Its Spont activity is 103 Counts 10min-1.

And the Temperature (Mus musculus [25])?
The Temperature was less than -2.4 °C.

What about the Temperature (Mus musculus [26]) of the same molecule?
The Temperature was -2.3 °C.

What about the Tail flick latency (Mus musculus [8]) of the same molecule?
The Tail flick latency was less than 2.9 s.

And the Tail flick latency (Mus musculus [27])?
The Tail flick latency was less than 1.6 s.

And the Immobility (Mus musculus [28])?
Its Immobility is less than 57%.

What about the Spont activity (Mus musculus [29]) of the same molecule?
Its Spont activity is less than 30 Counts 10min-1.

And the Immobility (Mus musculus [9])?
Its Immobility is less than 25%.

And the Temperature (Mus musculus [30])?
The Temperature was less than -5.5 °C.

What about the Spont activity (Mus musculus [31]) of the same molecule?
Its Spont activity is 70 Counts 10min-1.

And the Tail flick latency (Mus musculus [32])?
Its Tail flick latency is less than 4.9 s.

And the Immobility (Mus musculus [33])?
The Immobility was 9%.

What about the Tail flick latency (Mus musculus [34]) of the same molecule?
Its Tail flick latency is less than 2 s.

What about the Spont activity (Mus musculus [35]) of the same molecule?
Its Spont activity is 46 Counts 10min-1.

And the Temperature (Mus musculus [36])?
The Temperature was less than -5.1 °C.

And the Tail flick latency (Mus musculus [37])?
Its Tail flick latency is -0.2 s.

What about the Spont activity (Mus musculus [38]) of the same molecule?
Its Spont activity is less than 41 Counts 10min-1.

And the Spont activity (Mus musculus [13])?
The Spont activity was 54 Counts 10min-1.

And the Spont activity (Mus musculus [39])?
The Spont activity was less than 23 Counts 10min-1.

What about the Spont activity (Mus musculus [40]) of the same molecule?
Its Spont activity is less than 33 Counts 10min-1.

And the Spont activity (Mus musculus [41])?
Its Spont activity is less than 7 Counts 10min-1.
